These results are taken from ChEMBL document CHEMBL3808293, “Antiproliferative activity and apoptosis inducing effects of nitric oxide donating derivatives of evodiamine” (Bioorg Med Chem, 2016).

The term pIC50 denotes the negative decadic logarithm of the IC50, by convention in mol/L. Higher therefore signals a small IC50.

Assay [1] is described as follows: Antiproliferative activity against human BGC823 cells after 72 hrs by MTT assay. Type of assay: functional, cell-based. Conditions: BGC-823, 72 h. The gist of the method:
(§1)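 Cells pre-incubated 24 h at 37 °C, 5% CO2, then exposed to compounds for 72 h. MTT (5 mg/mL solution) added for a further 4 h, formazan dissolved in DMSO, OD read at 570 nm. Negative reference 0.1% DMSO; evodiamine and 5-Fu as positive references. IC50 is the concentration inhibiting 50% of growth; mean ± SD of three independent experiments.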
A general note: Tetrazolium assays rely on reduction of a dye to a coloured formazan, in cell work by metabolically active cells.

In a further assay the test system is A549. Kind of assay: Antiproliferative activity against human A549 cells after 72 hrs by MTT assay. Format: functional, cell-based. As to conditions: A549, 72 h. The gist of the method:
as §1

Assay [2] in a line: Antiproliferative activity against human Bel7402 cells after 72 hrs by MTT assay. Type of assay: functional, cell-based. As to conditions: Bel-7402, 72 h. In short, it runs like this:
as §1

Assay [3] in a line: Antiproliferative activity against human L02 cells after 72 hrs by MTT assay. Conditions: L02, 72 h. Format: cell-based. In short, it runs like this:
as §1

For a further assay, the system named is BGC-823. The experiment in a line: Induction of NO release in human BGC823 cells at 100 uM incubated for 1 hr by Griess assay. Type of assay: functional. In short, it runs like this: (§2)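 Cells exposed to 100 μM compound; the methods give 150 min, the results text 1 h. Cell lysates mixed with Griess reagent 10 min at 37 °C, absorbance read at 540 nm. Nitrite quantified against a sodium nitrite standard curve; 0.4% DMSO-treated cells gave background. Mean ± SD of three independent experiments.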
On the technique in general: The Griess reaction detects nitrite, a stable product of nitric oxide.

A further assay deals with Bel-7402. The experiment in a line: Induction of NO release in human Bel7402 cells at 100 uM incubated for 1 hr by Griess assay. Type of assay: functional. The gist of the method: as §2
A further assay deals with L02. The experiment in a line: Induction of NO release in human L02 cells at 100 uM incubated for 1 hr by Griess assay. Type of assay: functional. The gist of the method: as §2

Each structure is given as a SMILES string. pIC50: −log10 of the molar value. Where only a bound is given, the exact number is not on record here.

In the case of `COC(=O)CCC(=O)OCCOc1no[n+]([O-])c1S(=O)(=O)c1ccccc1`, the negative-log IC50 (pIC50) in assay [1] is 4.67; with A549, 4.61; in assay [2] it was 4.56; in assay [3], 4.36.
Take `CN1c2ccccc2C(=O)N2CCc3c(n(CCCCCCO[N+](=O)[O-])c4ccccc34)C21` (centres undefined): the results for the Activity with BGC-823, with Bel-7402 and in the assay with L02 were 100 µM, 104 µM and 16.4 µM, respectively. Further, the pIC50 in assay [1] was below 4.00; in the assay on A549 it was below 4.00; in assay [2], 4.54; in assay [3], below 4.00.
Regarding `CN1c2ccccc2C(=O)N2CCc3c([nH]c4ccccc34)C21` (centres undefined), the pIC50 was 5.94 in assay [1], 6.01 in the assay with A549, 5.91 in assay [2] and 6.47 in assay [3].
For `CN1c2ccccc2C(=O)N2CCc3c(n(CCOc4no[n+]([O-])c4S(=O)(=O)c4ccccc4)c4ccccc34)C21` (centres undefined), the results for the Activity with BGC-823, in the assay with Bel-7402 and in the assay with L02 were 78.8 µM, 77.5 µM and 18.5 µM, respectively. Besides, the pIC50 in assay [1] is 7.70; with A549, 6.64; in assay [2], 6.26; in assay [3], 7.70.
On to `CN1c2ccccc2C(=O)N2CCc3c(n(CCCO[N+](=O)[O-])c4ccccc34)C21` (centres undefined), for which the Activity was 83.8 µM with BGC-823, 78.5 µM in the assay with Bel-7402 and 19.4 µM in the assay with L02. Besides, the pIC50 was below 4.00 in assay [1], below 4.00 with A549, 4.89 in assay [2] and below 4.00 in assay [3].
